Measured values taken from ChEMBL document CHEMBL3808334, “Synthesis and in vitro evaluation of novel triazine analogues as anticancer agents and their interaction studies with bovine serum albumin” (Eur J Med Chem, 2016).

Tests used:
SN12C = test: Growth inhibition of human SN12C cells assessed as cell growth at 10^-8 M incubated for 48 hrs by sulforhodamine B assay; assay type: functional; conditions: read-out: Activity
[1] = Growth inhibition of human SF268 cells assessed as cell growth at 10^-8 M incubated for 48 hrs by sulforhodamine B assay; assay type: functional; conditions: SF-268, 48 h, read-out: Activity
[2] = Growth inhibition of human HOP62 cells assessed as cell growth at 10^-7 M incubated for 48 hrs by sulforhodamine B assay; assay type: functional; conditions: HOP-62, 48 h, read-out: Activity
NCI-H226 = test: Growth inhibition of human NCI-H226 cells assessed as cell growth at 10 uM incubated for 48 hrs by sulforhodamine B assay; assay type: functional; conditions: NCI-H226, 48 h, read-out: Activity
Albumin = Albumin (Bos taurus, UniProt P02769); test: Binding affinity to bovine serum albumin assessed as hyperchromicity in absorption spectra up to 20 uM after 5 mins by UV-visible spectroscopic analysis relative to control; assay type: ADME; conditions: cattle, isolated protein
Method in brief: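 UV-visible absorption titration of 10 µM BSA in 0.1 M phosphate buffer pH 7.4 with increasing compound, 0–20 µM. Compounds diluted from DMSO stocks into buffer. Spectra recorded 200–800 nm in a 1 cm quartz cell at 300 K after 5 min equilibration. The BSA band is at 279 nm; changes are compared with BSA alone.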

786-0 = test: Growth inhibition of human 786-0 cells assessed as cell growth at 10^-4 M incubated for 48 hrs by sulforhodamine B assay; assay type: functional; conditions: 786-0, 48 h, read-out: Activity
Method in brief: (§1)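 Five-dose assay: five concentrations from 10-fold or ½-log serial dilutions. Cells are plated at 5,000–40,000 per well according to doubling time, grown 24 h, then exposed 48 h at 37 °C, 5% CO₂. Fixed with cold 50% TCA (final addition) for 60 min at 4 °C and stained with 0.4% SRB in 1% acetic acid. Bound dye is solubilized in 10 mM Tris base and read at 515 nm. GI₅₀ is where [(Ti−Tz)/(C−Tz)]×100 = 50, with a time-zero plate as Tz.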

T47D = test: Growth inhibition of human T47D cells assessed as cell growth at 10^-8 M incubated for 48 hrs by sulforhodamine B assay; assay type: functional; conditions: read-out: Activity
SK-MEL-2 = test: Growth inhibition of human SK-MEL-2 cells assessed as cell growth at 10^-5 M incubated for 48 hrs by sulforhodamine B assay; assay type: functional; conditions: SK-MEL-2, 48 h, read-out: Activity
[3] = Growth inhibition of human SF539 cells assessed as cell growth at 10^-5 M incubated for 48 hrs by sulforhodamine B assay; assay type: functional; conditions: SF-539, 48 h, read-out: Activity
[4] = Growth inhibition of human HOP62 cells incubated for 48 hrs by sulforhodamine B assay; assay type: functional; conditions: HOP-62, 48 h
Method in brief: (§2)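 Cells seeded at 5,000–40,000/well according to doubling time and preincubated 24 h at 37 °C, 5% CO2. Time-zero plates were TCA-fixed. DMSO concentrate was diluted in medium with 50 µg/ml gentamicin to give five concentrations (10-fold or ½ log steps), then exposed 48 h. Cells were TCA-fixed, stained with 0.4% SRB and read at 515 nm. Percent growth was taken against time-zero and control; GI50, TGI and LC50 derived.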

[5] = Growth inhibition of human RXF393 cells assessed as cell growth at 10^-7 M incubated for 48 hrs by sulforhodamine B assay; assay type: functional; conditions: RXF 393, 48 h, read-out: Activity
ACHN = test: Growth inhibition of human ACHN cells assessed as cell growth at 10^-6 M incubated for 48 hrs by sulforhodamine B assay; assay type: functional; conditions: read-out: Activity; method in brief: as §1
[6] = Growth inhibition of human HOP92 cells assessed as cell growth at 10^-4 M incubated for 48 hrs by sulforhodamine B assay; assay type: functional; conditions: HOP-92, 48 h, read-out: Activity
[7] = Growth inhibition of human COLO205 cells incubated for 48 hrs by sulforhodamine B assay; assay type: functional; conditions: COLO 205, 48 h; method in brief: as §2
NCI-H522 = test: Growth inhibition of human NCI-H522 cells assessed as cell growth at 10^-6 M incubated for 48 hrs by sulforhodamine B assay; assay type: functional; conditions: NCI-H522, 48 h, read-out: Activity
HT-29 = test: Growth inhibition of human HT-29 cells assessed as cell growth at 10^-4 M incubated for 48 hrs by sulforhodamine B assay; assay type: functional; conditions: HT-29, 48 h, read-out: Activity
[8] = Growth inhibition of human HOP62 cells assessed as cell growth at 10^-6 M incubated for 48 hrs by sulforhodamine B assay; assay type: functional; conditions: HOP-62, 48 h, read-out: Activity
[9] = Growth inhibition of human Hs 578T cells assessed as cell growth at 10^-8 M incubated for 48 hrs by sulforhodamine B assay; assay type: functional; conditions: read-out: Activity
[10] = Growth inhibition of human SKOV3 cells assessed as cell growth at 10 uM incubated for 48 hrs by sulforhodamine B assay; assay type: functional; conditions: SK-OV-3, 48 h, read-out: Activity
[11] = Growth inhibition of human LOXIMVI cells assessed as cell growth at 10^-5 M incubated for 48 hrs by sulforhodamine B assay; assay type: functional; conditions: LOX IMVI, read-out: Activity
[12] = Growth inhibition of human TK10 cells assessed as cell growth at 10^-8 M incubated for 48 hrs by sulforhodamine B assay; assay type: functional; conditions: TK-10, 48 h, read-out: Activity
[13] = Growth inhibition of human UO31 cells incubated for 48 hrs by sulforhodamine B assay; assay type: functional; conditions: UO-31, 48 h; for CC50: read-out: pLC50 (the source's name) (converted)
Method in brief: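 Cells were plated at 5,000–40,000 per well according to doubling time and preincubated 24 h at 37 °C in 5% CO2; time-zero plates were then TCA-fixed. Five concentrations (10-fold or ½-log dilutions, DMSO stock) were incubated 48 h. Cells were TCA-fixed, stained with 0.4% SRB and read at 515 nm. GI50 was taken where [(Ti−Tz)/(C−Tz)]×100 = 50.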

[14] = Growth inhibition of human OVCAR8 cells assessed as cell growth at 10 uM incubated for 48 hrs by sulforhodamine B assay; assay type: functional; conditions: OVCAR-8, 48 h, read-out: Activity
[15] = Growth inhibition of human OVCAR4 cells assessed as cell growth at 10^-8 M incubated for 48 hrs by sulforhodamine B assay; assay type: functional; conditions: OVCAR-4, 48 h, read-out: Activity
NCI-H23 [16] = test: Growth inhibition of human NCI-H23 cells assessed as cell growth at 10^-7 M incubated for 48 hrs by sulforhodamine B assay; assay type: functional; conditions: NCI-H23, 48 h, read-out: Activity
NCI-H23 [17] = test: Growth inhibition of human NCI-H23 cells assessed as cell growth at 10^-5 M incubated for 48 hrs by sulforhodamine B assay; assay type: functional; conditions: NCI-H23, 48 h, read-out: Activity

Sequence of Albumin (P02769 whole entry): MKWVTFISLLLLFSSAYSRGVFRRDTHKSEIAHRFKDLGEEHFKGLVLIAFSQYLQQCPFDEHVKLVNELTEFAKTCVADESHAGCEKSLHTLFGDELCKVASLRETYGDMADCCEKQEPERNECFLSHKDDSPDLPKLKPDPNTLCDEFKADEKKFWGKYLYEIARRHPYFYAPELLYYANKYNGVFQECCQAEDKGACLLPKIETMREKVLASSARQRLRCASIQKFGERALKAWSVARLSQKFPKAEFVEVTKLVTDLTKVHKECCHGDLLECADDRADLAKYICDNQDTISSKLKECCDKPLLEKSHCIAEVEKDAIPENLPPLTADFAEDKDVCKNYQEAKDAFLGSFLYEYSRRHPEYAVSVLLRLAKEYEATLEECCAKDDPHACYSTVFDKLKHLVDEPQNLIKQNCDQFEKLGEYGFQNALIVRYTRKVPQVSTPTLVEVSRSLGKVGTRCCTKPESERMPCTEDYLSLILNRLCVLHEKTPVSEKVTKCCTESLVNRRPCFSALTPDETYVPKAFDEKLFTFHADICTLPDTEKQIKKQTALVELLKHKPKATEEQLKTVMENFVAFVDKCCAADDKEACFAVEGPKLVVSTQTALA

Compound: Fc1ccc(-c2nc(Nc3ccc(-c4nc5ccccc5[nH]4)cc3)nc(N3CCOCC3)n2)cc1
- growth at 0.01 µM (SN12C): 95%
- growth at 0.01 µM [1]: 95%
- growth at 0.1 µM [2]: 97%
- growth at 10 µM (NCI-H226): 17.1%
- Activity (Albumin): 86.8%
- growth at 100 µM (786-0): -68%
- growth at 0.01 µM (T47D): 101%
- growth at 10 µM (SK-MEL-2): -35%
- growth at 10 µM [3]: -60%
- GI50 ([4]; read-out: GI50): 2.11 µM
- LC50 ([4]; read-out: LC50): > 100 µM
- TGI ([4]; read-out: TGI): 5.3 µM
- GI50 ([4]; read-out: pGI50 (converted)): 2.09 µM
- LC50 ([4]; read-out: pLC50 (converted)): > 100 µM
- TGI ([4]; read-out: pTGI (converted)): 5.25 µM
- growth at 0.1 µM [5]: 100%
- growth at 1 µM (ACHN): 82%
- growth at 100 µM [6]: -58%
- GI50 ([7]; read-out: GI50): 1.92 µM
- LC50 ([7]; read-out: LC50): 9.23 µM
- TGI ([7]; read-out: TGI): 4.21 µM
- GI50 ([7]; read-out: pGI50 (converted)): 1.91 µM
- LC50 ([7]; read-out: pLC50 (converted)): 9.33 µM
- TGI ([7]; read-out: pTGI (converted)): 4.17 µM
- growth at 1 µM (NCI-H522): 97%
- growth at 100 µM (HT-29): -43%
- growth at 1 µM [8]: 90%
- growth at 0.01 µM [9]: 95%
- growth at 10 µM [10]: 19.6%
- growth at 10 µM [11]: -73%
- growth at 0.01 µM [12]: 91%
- LC50 [13]: > 100 µM
- GI50 ([13]; read-out: GI50): 2.16 µM
- TGI ([13]; read-out: TGI): 5.64 µM
- GI50 ([13]; read-out: pGI50 (converted)): 2.14 µM
- CC50 [13]: > 100 µM
- TGI ([13]; read-out: pTGI (converted)): 5.62 µM
- growth at 10 µM [14]: 39.2%
- growth at 0.01 µM [15]: 99%
- growth at 0.1 µM (NCI-H23 [16]): 91%

Compound: Clc1ccc(-c2nc(Nc3ccc(-c4nc5ccccc5[nH]4)cc3)nc(N3CCOCC3)n2)cc1
- growth at 0.01 µM (SN12C): 95%
- growth at 0.01 µM [1]: 98%
- growth at 0.1 µM [2]: 93%
- growth at 10 µM (NCI-H226): -64.5%
- Activity (Albumin): 97.67%
- growth at 100 µM (786-0): -21%
- growth at 0.01 µM (T47D): 99%
- growth at 10 µM (SK-MEL-2): -87%
- growth at 10 µM [3]: -87%
- GI50 ([4]; read-out: GI50): 1.4 µM
- TGI ([4]; read-out: TGI): 3.04 µM
- GI50 ([4]; read-out: pGI50 (converted)): 1.41 µM
- TGI ([4]; read-out: pTGI (converted)): 3.02 µM
- growth at 0.1 µM [5]: 106%
- growth at 10 µM (NCI-H23 [17]): -66%
- growth at 1 µM (ACHN): 53%
- growth at 100 µM [6]: -67%
- GI50 ([7]; read-out: GI50): 0.305 µM
- TGI ([7]; read-out: TGI): 1.07 µM
- GI50 ([7]; read-out: pGI50 (converted)): 0.302 µM
- TGI ([7]; read-out: pTGI (converted)): 1.07 µM
- growth at 1 µM (NCI-H522): 77%
- growth at 100 µM (HT-29): -42%
- growth at 1 µM [8]: 72%
- growth at 0.01 µM [9]: 90%
- growth at 10 µM [10]: -89.9%
- growth at 10 µM [11]: -70%
- growth at 0.01 µM [12]: 93%
- GI50 ([13]; read-out: GI50): 1.51 µM
- TGI ([13]; read-out: TGI): 3.03 µM
- GI50 ([13]; read-out: pGI50 (converted)): 1.51 µM
- TGI ([13]; read-out: pTGI (converted)): 3.02 µM
- growth at 10 µM [14]: -73.8%
- growth at 0.01 µM [15]: 103%
- growth at 0.1 µM (NCI-H23 [16]): 92%

Compound: c1ccc2[nH]c(-c3ccc(Nc4nc(N5CCCCC5)nc(N5CCOCC5)n4)cc3)nc2c1
- growth at 0.01 µM (SN12C): 95%
- growth at 0.01 µM [1]: 96%
- growth at 0.1 µM [2]: 96%
- growth at 10 µM (NCI-H226): 32.7%
- Activity (Albumin): 72.31%
- growth at 100 µM (786-0): -87%
- growth at 0.01 µM (T47D): 93%
- growth at 10 µM (SK-MEL-2): -38%
- growth at 10 µM [3]: -28%
- GI50 ([4]; read-out: GI50): 1.92 µM
- LC50 ([4]; read-out: LC50): 9.73 µM
- TGI ([4]; read-out: TGI): 4.32 µM
- GI50 ([4]; read-out: pGI50 (converted)): 1.91 µM
- LC50 ([4]; read-out: pLC50 (converted)): 9.77 µM
- TGI ([4]; read-out: pTGI (converted)): 4.37 µM
- growth at 0.1 µM [5]: 91%
- growth at 10 µM (NCI-H23 [17]): 6%
- growth at 1 µM (ACHN): 90%
- growth at 100 µM [6]: -71%
- GI50 ([7]; read-out: GI50): 1.86 µM
- LC50 ([7]; read-out: LC50): 8.27 µM
- TGI ([7]; read-out: TGI): 3.92 µM
- GI50 ([7]; read-out: pGI50 (converted)): 1.86 µM
- LC50 ([7]; read-out: pLC50 (converted)): 8.32 µM
- TGI ([7]; read-out: pTGI (converted)): 3.89 µM
- growth at 1 µM (NCI-H522): 94%
- growth at 100 µM (HT-29): -46%
- growth at 1 µM [8]: 90%
- growth at 0.01 µM [9]: 96%
- growth at 10 µM [10]: 22.5%
- growth at 10 µM [11]: -72%
- growth at 0.01 µM [12]: 96%
- LC50 [13]: > 100 µM
- GI50 ([13]; read-out: GI50): 2 µM
- TGI ([13]; read-out: TGI): 5.14 µM
- GI50 ([13]; read-out: pGI50 (converted)): 2 µM
- CC50 [13]: > 100 µM
- TGI ([13]; read-out: pTGI (converted)): 5.13 µM
- growth at 10 µM [14]: 45.7%
- growth at 0.01 µM [15]: 101%
- growth at 0.1 µM (NCI-H23 [16]): 93%
